Results published in ChEMBL document CHEMBL1137037, “Pyrrolo[2,1-c][1,4]benzodiazepine-anthraquinone conjugates. Synthesis, DNA binding and cytotoxicity” (Bioorg Med Chem Lett, 2004).

Key:
L1210 = assay: In vitro cytotoxicity against mouse leukemia L1210 cell lines; assay type: functional, cell-based
Calf thymus DNA [1] = assay: Thermal denaturation of calf thymus DNA at 37 degree C; assay type: nucleic-acid assay; conditions: Bos taurus
Summary of the method: (§1)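 Calf thymus DNA at 100 μM with ligand at 20 μM (1:5 [PBD]/[DNA] molar ratio), in 10 mM sodium phosphate plus 1 mM EDTA, pH 7.00 ± 0.01. Samples were incubated at 37 °C for 0 h or 18 h before thermal melting. The value is the induced ΔTm against DNA alone, whose Tm is the mean of 10 separate determinations.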

SiHa [2] = assay: Percent growth inhibition against human cervix SiHa cell lines at the concentration of 10E-4; assay type: functional
HT-29 [3] = assay: Percent growth inhibition against human colon HT-29 cell lines at the concentration of 10E-4; assay type: functional
SiHa [4] = assay: Percent growth inhibition against human cervix SiHa cell lines at the concentration of 10E-5; assay type: functional
A549 [5] = assay: Percent growth inhibition against human lung A-549 cell lines at the concentration of 10E-5; assay type: functional
HCT-15 [6] = assay: Percent growth inhibition against human colon HCT-15 cell lines at the concentration of 10E-5; assay type: functional
HT-29 [7] = assay: Percent growth Inhibition against human colon HT-29 cell lines at the concentration of 10E-6; assay type: functional
A549 [8] = assay: Percent growth inhibition against human lung A-549 cell lines at the concentration of 10E-6; assay type: functional
A549 [9] = assay: Percent growth inhibition against human lung A-549 cell lines at the concentration of 10E-4; assay type: functional
HCT-15 [10] = assay: Percent growth inhibition against human colon HCT-15 cell lines at the concentration of 10E-6; assay type: functional
Calf thymus DNA [11] = assay: Thermal denaturation of calf thymus DNA at 18 hr at 37 degree C; assay type: nucleic-acid assay; conditions: Bos taurus; summary of the method: as §1
HT-29 [12] = assay: Percent growth inhibition against human colon HT-29 cell lines at the concentration of 10E-5; assay type: functional
SiHa [13] = assay: Percent growth inhibition against human cervix SiHa cell lines at the concentration of 10E-6; assay type: functional
HOP-62 [14] = assay: Percent growth inhibition against human lung HOP-62 cell lines at the concentration of 10E-6; assay type: functional
Calf thymus DNA [15] = assay: Thermal denaturation of calf thymus DNA at 0 h at 37 degree C; assay type: nucleic-acid assay; conditions: Bos taurus; summary of the method: as §1
HOP-62 [16] = assay: Percent growth inhibition against human lung HOP-62 cell lines at the concentration of 10E-5; assay type: functional

## O=C1c2c(O)ccc(O)c2C(=O)c2c(NCCNCCO)ccc(NCCNCCO)c21 [MITOXANTRONE]
L1210
  IC50: 100 nM
Calf thymus DNA [1]
  ΔTm: 15.9 °C

## COc1cc2c(cc1OCCCC(=O)Nc1cccc3c1C(=O)c1ccccc1C3=O)N=C[C@@H]1CCCN1C2=O
SiHa [2]
  Inhibition: 57%
HT-29 [3]
  Inhibition: 93%
SiHa [4]
  Inhibition: 52%
A549 [5]
  Inhibition: 27%
HCT-15 [6]
  Inhibition: 66%
HT-29 [7]
  Inhibition: 68%
A549 [8]
  Inhibition: 47%
A549 [9]
  Inhibition: 93%
HCT-15 [10]
  Inhibition: 59%
Calf thymus DNA [11]
  ΔTm: 9.1 °C
HT-29 [12]
  Inhibition: 86%
SiHa [13]
  Inhibition: 41%
HOP-62 [14]
  Inhibition: 74%
Calf thymus DNA [15]
  ΔTm: 8.9 °C
HOP-62 [16]
  Inhibition: 90%

## COc1cc2c(cc1O)N=C[C@@H]1CCCN1C2=O
Calf thymus DNA [15]
  ΔTm: 0.3 °C

## COc1cc2c(cc1OCCCCC(=O)Nc1cccc3c1C(=O)c1ccccc1C3=O)N=C[C@@H]1CCCN1C2=O
SiHa [2]
  Inhibition: 73%
HT-29 [3]
  Inhibition: 93%
SiHa [4]
  Inhibition: 49%
A549 [5]
  Inhibition: 10%
HCT-15 [6]
  Inhibition: 82%
HT-29 [7]
  Inhibition: 73%
A549 [8]
  Inhibition: 56%
A549 [9]
  Inhibition: 93%
HCT-15 [10]
  Inhibition: 61%
Calf thymus DNA [11]
  ΔTm: 5.2 °C
HT-29 [12]
  Inhibition: 87%
SiHa [13]
  Inhibition: 40%
HOP-62 [14]
  Inhibition: 73%
Calf thymus DNA [15]
  ΔTm: 5.1 °C
HOP-62 [16]
  Inhibition: 97%
